Measurements collected from several papers.
Organism: Enterococcus faecalis
Effect on: microbial growth

O=C(O)c1cn(C2CC2)c2cc(N3CCNCC3)c(F)cc2c1=O — MIC (broth dilution; ATCC14506; 18 h): < 5 µg/mL
CC(C)Oc1c(NC(=O)c2ccc(NC(=O)[C@H](CC(N)=O)NC(=O)c3ccc(NC(=O)c4ccc(C#N)cn4)cc3)cc2)ccc(C(=O)Nc2ccc(C(=O)O)cc2)c1O — MIC (ATCC29212): 0.125 µg/mL
CCn1cc(C(=O)O)c(=O)c2cc(F)c(N3CCNCC3)cc21 — MIC (broth dilution; ATCC14506; 18 h): < 5 µg/mL
Cc1ccc2nc(-c3c4ccccc4cc4ccccc34)[nH]c2c1 — MIC (broth dilution; ATCC29212): 64 µg/mL
C/C(O)=C1\C(=O)C(CC(C)C)N(C(=O)CCCCCc2ccccc2)C1=O (centres unmarked) — MIC (broth dilution; ATCC33186): < 0.7 µg/mL
Cc1ccc(C)n1-c1ccc(-c2nnc(-c3ccc(Br)cc3)[nH]2)cc1 — MIC (broth dilution; ATCC14506; 18 h): 8 µg/mL
Cc1ccc2nc(-c3ccco3)n(Cc3ccccc3)c2c1 — MIC (broth dilution; ATCC29212): 128 µg/mL
C/C=C(\C)c1cc(OC(=O)c2c(C)c(Cl)c(O)c(Cl)c2O)c(C)c(O)c1C(=O)O — MIC (broth dilution; ATCC29212): > 64 µg/mL
Cc1ccc(C)n1-c1ccc(-c2nnc(-c3ccccc3[N+](=O)[O-])[nH]2)cc1 — MIC (broth dilution; ATCC14506; 18 h): 31.2 µg/mL
CC(C)Oc1c(NC(=O)c2ccc(NC(=O)[C@H](CC(N)=O)NC(=O)c3ccc(NC(=O)c4ccc(C#N)s4)cc3)cc2)ccc(C(=O)Nc2ccc(C(=O)O)cc2)c1O — MIC (ATCC29212): 0.25 µg/mL
Clc1ccc(-c2nc3ccccc3[nH]2)cc1Cl — MIC (broth dilution; ATCC29212): 32 µg/mL
Cc1ccc(C)n1-c1ccc(-c2nnc(-c3cccc([N+](=O)[O-])c3)[nH]2)cc1 — MIC (broth dilution; ATCC14506; 18 h): 31.2 µg/mL
O=C(Nc1ccc2c(c1)OC(F)(F)O2)Nc1ccc(Cl)c(C(F)(F)F)c1 — MIC: 3 µM
Cc1ccc(C)n1-c1ccc(-c2nnc(-c3ccccc3Cl)[nH]2)cc1 — MIC (broth dilution; ATCC14506; 18 h): 16 µg/mL
Cc1ccc2nc(-c3ccc(F)cc3)[nH]c2c1 — MIC (broth dilution; ATCC29212): 64 µg/mL
C/C=C(\C)c1cc(O)c(C)c(OC(=O)c2c(C)cc(O)c(Cl)c2O)c1 — MIC (broth dilution; ATCC29212): 8 µg/mL
C=CCn1c(-c2ccc(OC)c(OC)c2)nc2ccccc21 — MIC (broth dilution; ATCC29212): 64 µg/mL
CC1(C)S[C@@H]2[C@H](NC(=O)[C@H](N)c3ccccc3)C(=O)N2[C@H]1C(=O)O — MIC (broth dilution; ATCC29212): 1 µg/mL
Cc1ccc2nc(-c3ccc(Cl)cc3)n(Cc3ccccc3)c2c1 — MIC (broth dilution; ATCC29212): 16 µg/mL
C/C(=C\c1ccc(O)cc1)C(=O)Nc1ccc(C(=O)N[C@@H](CC(N)=O)C(=O)Nc2ccc(C(=O)Nc3ccc(C(=O)Nc4ccc(C(=O)O)cc4)c(O)c3OC(C)C)cc2)cc1 — MIC (ATCC29212): 0.5 µg/mL
